The target of test [1] is T1, Nicotinamide N-methyltransferase (Homo sapiens, UniProt P40261).
T1 sequence (P40261 whole entry): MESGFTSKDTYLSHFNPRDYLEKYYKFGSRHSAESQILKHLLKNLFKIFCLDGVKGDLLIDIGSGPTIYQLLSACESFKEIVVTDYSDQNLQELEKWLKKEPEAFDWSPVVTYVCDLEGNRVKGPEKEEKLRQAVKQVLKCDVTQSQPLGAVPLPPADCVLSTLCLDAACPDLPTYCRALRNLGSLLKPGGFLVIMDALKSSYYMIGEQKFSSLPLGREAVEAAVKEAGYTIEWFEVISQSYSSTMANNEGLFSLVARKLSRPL
Kind of test: Inhibition of recombinant full length human NNMT measured for 30 mins by SAHH-coupled fluorescence assay. Put shortly:
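Compound at 0.1–100 µM. Fluorescence (ex 360, em 528 nm) followed for 30 min; rates taken from initial linear slopes and expressed as % activity. IC50 from a four-parameter logistic fit; SD from three independent experiments.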

Test [2] addresses DNA (cytosine-5)-methyltransferase 1 (Homo sapiens, UniProt P26358). Description: Inhibition of DNMT1 (unknown origin) using [3H]-SAM assessed as inhibition of dsDNA methylation after 1 hr by scintillation proximity assay. Put shortly: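 Incubated 1 h at 37 °C, quenched with guanidine HCl, then counted on a Flashplate. IC50 was taken at the SAM Km and converted to Ki as IC50/2.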
For orientation: In a scintillation proximity assay essentially only radioactivity close to the scintillant gives light.

The target of test [3] is Protein arginine N-methyltransferase 3 (Homo sapiens, UniProt O60678). Kind of test: Inhibition of PRMT3 (unknown origin) using [3H]SAM assessed as inhibition of biotinylated-H4 (1 to 24 amino acid residues) methylation after 1 hr by scintillation proximity assay.
Sequence of Protein arginine N-methyltransferase 3 (O60678 whole entry, the tested form may be a part): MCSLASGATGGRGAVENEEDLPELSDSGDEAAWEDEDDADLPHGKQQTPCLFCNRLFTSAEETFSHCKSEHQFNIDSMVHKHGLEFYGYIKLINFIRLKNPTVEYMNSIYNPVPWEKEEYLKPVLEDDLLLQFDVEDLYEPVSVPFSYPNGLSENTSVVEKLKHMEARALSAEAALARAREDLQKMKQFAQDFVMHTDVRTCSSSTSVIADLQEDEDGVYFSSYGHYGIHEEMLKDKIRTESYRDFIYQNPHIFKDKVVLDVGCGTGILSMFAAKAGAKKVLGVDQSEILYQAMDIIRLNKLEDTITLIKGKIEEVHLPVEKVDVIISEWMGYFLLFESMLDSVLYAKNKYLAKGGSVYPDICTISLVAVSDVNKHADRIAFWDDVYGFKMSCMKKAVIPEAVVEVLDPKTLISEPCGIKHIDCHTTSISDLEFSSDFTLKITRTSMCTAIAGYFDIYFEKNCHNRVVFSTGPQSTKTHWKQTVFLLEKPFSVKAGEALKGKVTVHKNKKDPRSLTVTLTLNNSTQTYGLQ
Test [4] deals with Protein arginine N-methyltransferase 5 (Homo sapiens, UniProt O14744). Kind of test: Inhibition of PRMT5 (unknown origin) using [3H]SAM after 1 hr by scintillation proximity assay. The method, boiled down: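 Triplicates, 1 h at room temperature, compound at 100 nM–100 µM. Guanidine quench, then Flashplate counting. Ki calculated as IC50/2.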
Sequence of Protein arginine N-methyltransferase 5 (O14744 whole entry): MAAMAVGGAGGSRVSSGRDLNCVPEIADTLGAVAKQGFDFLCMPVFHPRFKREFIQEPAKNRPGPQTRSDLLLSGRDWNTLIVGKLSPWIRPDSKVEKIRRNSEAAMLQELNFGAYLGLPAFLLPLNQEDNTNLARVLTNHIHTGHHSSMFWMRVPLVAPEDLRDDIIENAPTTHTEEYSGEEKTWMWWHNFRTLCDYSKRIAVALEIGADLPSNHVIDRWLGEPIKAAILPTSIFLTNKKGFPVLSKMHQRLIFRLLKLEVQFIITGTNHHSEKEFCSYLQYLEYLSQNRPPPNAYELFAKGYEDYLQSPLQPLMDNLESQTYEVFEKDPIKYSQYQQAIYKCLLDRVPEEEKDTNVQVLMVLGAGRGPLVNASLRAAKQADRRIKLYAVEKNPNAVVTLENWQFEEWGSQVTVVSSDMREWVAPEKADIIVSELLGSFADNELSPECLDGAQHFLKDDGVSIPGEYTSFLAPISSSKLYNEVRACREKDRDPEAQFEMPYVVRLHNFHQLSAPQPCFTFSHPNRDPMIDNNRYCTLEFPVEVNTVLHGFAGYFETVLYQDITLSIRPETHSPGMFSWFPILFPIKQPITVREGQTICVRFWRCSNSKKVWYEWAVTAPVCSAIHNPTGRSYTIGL
Test [5] has as its target T2, Histone-lysine N-methyltransferase EHMT2 (Homo sapiens) (UniProt Q96KQ7).
T2 sequence (whole entry): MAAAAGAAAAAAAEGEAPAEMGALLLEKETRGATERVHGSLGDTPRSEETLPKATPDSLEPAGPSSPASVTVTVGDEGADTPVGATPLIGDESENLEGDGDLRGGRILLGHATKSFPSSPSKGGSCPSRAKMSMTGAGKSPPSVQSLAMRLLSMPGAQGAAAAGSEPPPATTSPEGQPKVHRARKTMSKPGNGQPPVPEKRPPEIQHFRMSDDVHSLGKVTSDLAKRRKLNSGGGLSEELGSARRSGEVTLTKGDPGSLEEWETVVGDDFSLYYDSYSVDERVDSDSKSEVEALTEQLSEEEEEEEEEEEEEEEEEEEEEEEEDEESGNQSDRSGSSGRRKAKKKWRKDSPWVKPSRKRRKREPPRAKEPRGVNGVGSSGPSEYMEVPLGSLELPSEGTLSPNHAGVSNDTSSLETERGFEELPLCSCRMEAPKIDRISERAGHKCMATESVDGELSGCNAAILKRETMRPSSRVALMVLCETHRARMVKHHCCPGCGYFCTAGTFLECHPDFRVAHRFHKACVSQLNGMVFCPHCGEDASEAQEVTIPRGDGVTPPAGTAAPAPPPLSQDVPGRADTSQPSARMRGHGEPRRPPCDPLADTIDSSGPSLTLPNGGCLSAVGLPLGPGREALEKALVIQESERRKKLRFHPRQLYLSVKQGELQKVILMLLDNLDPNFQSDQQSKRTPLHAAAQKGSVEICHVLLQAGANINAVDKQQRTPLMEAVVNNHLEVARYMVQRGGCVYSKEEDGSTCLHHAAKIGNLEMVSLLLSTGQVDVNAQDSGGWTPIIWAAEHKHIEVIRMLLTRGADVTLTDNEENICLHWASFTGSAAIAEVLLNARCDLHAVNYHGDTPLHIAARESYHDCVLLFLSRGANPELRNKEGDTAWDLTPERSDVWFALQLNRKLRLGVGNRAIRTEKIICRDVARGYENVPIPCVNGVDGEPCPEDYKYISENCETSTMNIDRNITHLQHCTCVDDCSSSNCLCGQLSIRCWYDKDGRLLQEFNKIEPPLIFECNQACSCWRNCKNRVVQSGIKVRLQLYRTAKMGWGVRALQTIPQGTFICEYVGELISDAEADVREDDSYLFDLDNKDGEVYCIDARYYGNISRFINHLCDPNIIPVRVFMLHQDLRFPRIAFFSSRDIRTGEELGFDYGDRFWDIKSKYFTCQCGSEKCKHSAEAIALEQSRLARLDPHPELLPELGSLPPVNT
Kind of test: Inhibition of G9a (unknown origin) using [3H]SAM assessed as inhibition of biotinylated-H3 (1 to 25 amino acid residues) methylation after 1 hr by scintillation proximity assay. Put shortly: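 Triplicates, 1 h at room temperature. Guanidine HCl stop, then Flashplate CPM. Compound at 100 nM–100 µM. Activity normalised to no-compound (100%) and no-enzyme (0%) controls. Ki = IC50/2.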

The target of test [6] is T3, Histone-lysine N-methyltransferase SETD7 (Homo sapiens) (UniProt Q8WTS6).
T3 sequence (whole entry): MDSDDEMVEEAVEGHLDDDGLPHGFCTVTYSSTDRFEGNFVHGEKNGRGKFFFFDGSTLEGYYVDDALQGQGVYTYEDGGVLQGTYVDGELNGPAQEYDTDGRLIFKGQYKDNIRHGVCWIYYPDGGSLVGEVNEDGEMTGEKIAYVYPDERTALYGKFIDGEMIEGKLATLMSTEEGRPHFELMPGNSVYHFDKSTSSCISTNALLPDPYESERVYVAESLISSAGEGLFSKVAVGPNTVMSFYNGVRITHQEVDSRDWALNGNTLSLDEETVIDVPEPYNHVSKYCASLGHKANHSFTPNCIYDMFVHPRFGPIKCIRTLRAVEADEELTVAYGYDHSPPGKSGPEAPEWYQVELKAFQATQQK
Description: Inhibition of SETD7 (unknown origin) using [3H]SAM assessed as inhibition of biotinylated-H3 (1 to 25 amino acid residues) methylation at 0.1 to 100 uM after 1 hr by scintillation proximity assay. Put shortly: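 Triplicates, 1 h at room temperature, compound at 100 nM–100 µM. Guanidine HCl stop, then Flashplate CPM normalised to controls. Ki = IC50/2.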

For test [7], the target named is Histone-lysine N-methyltransferase SUV39H2 (Homo sapiens) (UniProt Q9H5I1). Kind of test: Inhibition of SUV39H2 (unknown origin) using [3H]SAM assessed as inhibition of biotinylated-H3 (1 to 25 amino acid residues) methylation at 0.1 to 100 uM after 1 hr by scintillation proximity assay. The method, boiled down:
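Triplicate 1 h room-temperature reactions with compound at 100 nM–100 µM. Read on Flashplate after guanidine quench. Ki = IC50/2.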

In test [8] the target is T4, Histone-lysine N-methyltransferase EHMT1 (Homo sapiens) (UniProt Q9H9B1).
T4 sequence (whole entry): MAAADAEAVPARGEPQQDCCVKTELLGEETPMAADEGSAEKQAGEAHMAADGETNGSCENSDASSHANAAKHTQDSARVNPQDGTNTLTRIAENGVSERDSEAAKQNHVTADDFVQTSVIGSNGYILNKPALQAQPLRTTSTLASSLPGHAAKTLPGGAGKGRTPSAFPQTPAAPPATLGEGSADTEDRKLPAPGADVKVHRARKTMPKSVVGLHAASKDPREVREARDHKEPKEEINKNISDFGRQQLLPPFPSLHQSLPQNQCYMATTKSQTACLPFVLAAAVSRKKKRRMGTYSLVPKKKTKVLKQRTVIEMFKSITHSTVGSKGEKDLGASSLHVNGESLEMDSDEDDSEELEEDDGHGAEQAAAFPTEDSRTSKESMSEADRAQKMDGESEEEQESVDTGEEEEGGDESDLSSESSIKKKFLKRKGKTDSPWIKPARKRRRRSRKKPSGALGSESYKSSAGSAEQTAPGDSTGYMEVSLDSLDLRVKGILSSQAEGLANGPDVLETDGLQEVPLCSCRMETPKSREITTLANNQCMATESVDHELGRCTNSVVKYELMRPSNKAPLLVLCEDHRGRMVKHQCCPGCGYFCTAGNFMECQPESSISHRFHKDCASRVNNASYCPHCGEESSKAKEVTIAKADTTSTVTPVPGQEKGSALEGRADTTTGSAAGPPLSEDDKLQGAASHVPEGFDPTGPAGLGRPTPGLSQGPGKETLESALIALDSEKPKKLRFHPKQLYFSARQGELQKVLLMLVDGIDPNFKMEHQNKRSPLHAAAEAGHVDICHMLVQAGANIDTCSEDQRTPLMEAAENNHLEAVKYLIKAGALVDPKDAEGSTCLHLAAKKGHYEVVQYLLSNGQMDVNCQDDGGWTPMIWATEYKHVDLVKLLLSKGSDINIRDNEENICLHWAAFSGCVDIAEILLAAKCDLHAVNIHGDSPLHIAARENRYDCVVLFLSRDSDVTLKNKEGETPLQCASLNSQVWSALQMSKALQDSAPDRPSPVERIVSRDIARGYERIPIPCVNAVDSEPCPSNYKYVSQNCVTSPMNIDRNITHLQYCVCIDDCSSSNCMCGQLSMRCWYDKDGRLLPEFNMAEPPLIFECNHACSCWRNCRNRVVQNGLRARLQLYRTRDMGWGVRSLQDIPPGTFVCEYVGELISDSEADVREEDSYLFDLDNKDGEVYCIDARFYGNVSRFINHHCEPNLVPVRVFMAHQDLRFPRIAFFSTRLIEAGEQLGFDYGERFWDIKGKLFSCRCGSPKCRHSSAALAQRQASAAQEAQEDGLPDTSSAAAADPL
Description: Inhibition of EHMT1 (unknown origin) using [3H]SAM assessed as inhibition of biotinylated-H3 (1 to 25 amino acid residues) methylation at 0.1 to 100 uM after 1 hr by scintillation proximity assay. The method, boiled down:
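Triplicates, 1 h at room temperature. Compound range 100 nM–100 µM. Guanidine stop, then Flashplate counting against no-compound and no-enzyme controls. Ki derived as IC50/2.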

The target of test [9] is Histone-lysine N-methyltransferase 2A (Homo sapiens) (UniProt Q03164). Description: Inhibition of MLL1 (unknown origin) using [3H]SAM assessed as inhibition of biotinylated-H3 (1 to 25 amino acid residues) methylation at 0.1 to 100 uM after 1 hr by scintillation proximity assay.
Test [10] deals with T5, N-lysine methyltransferase KMT5A (Homo sapiens) (UniProt Q9NQR1).
T5 sequence (whole entry): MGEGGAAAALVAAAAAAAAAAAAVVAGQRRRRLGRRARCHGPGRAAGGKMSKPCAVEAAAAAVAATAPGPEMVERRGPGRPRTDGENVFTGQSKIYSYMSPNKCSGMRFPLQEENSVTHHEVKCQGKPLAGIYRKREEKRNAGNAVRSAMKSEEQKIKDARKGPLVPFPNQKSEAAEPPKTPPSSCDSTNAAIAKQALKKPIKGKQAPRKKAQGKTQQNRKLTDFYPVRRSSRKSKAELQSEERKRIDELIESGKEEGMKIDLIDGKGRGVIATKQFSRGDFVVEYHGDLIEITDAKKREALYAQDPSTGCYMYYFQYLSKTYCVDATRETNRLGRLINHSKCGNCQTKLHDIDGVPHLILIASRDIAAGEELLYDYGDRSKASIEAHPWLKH
Kind of test: Inhibition of SETD8 (unknown origin) using [3H]SAM assessed as inhibition of biotinylated-H4 (1 to 24 amino acid residues) methylation at 0.1 to 100 uM after 1 hr by scintillation proximity assay.

For test [11], the species on record is Homo sapiens. Kind of test: Inhibition of PRC2 complex (unknown origin) using [3H]SAM assessed as inhibition of biotinylated-H3 (21 to 44 amino acid residues) methylation at 0.1 to 100 uM after 1 hr by scintillation proximity assay.

The source made the active and inactive calls. The calls are words filed in the database; no cut-off is given here.

Experimental findings from ChEMBL document CHEMBL2346640, “Bromo-deaza-SAH: a potent and selective DOT1L inhibitor” (Bioorg Med Chem, 2013) are described below.

Sequence of DNA (cytosine-5)-methyltransferase 1 (P26358 whole entry): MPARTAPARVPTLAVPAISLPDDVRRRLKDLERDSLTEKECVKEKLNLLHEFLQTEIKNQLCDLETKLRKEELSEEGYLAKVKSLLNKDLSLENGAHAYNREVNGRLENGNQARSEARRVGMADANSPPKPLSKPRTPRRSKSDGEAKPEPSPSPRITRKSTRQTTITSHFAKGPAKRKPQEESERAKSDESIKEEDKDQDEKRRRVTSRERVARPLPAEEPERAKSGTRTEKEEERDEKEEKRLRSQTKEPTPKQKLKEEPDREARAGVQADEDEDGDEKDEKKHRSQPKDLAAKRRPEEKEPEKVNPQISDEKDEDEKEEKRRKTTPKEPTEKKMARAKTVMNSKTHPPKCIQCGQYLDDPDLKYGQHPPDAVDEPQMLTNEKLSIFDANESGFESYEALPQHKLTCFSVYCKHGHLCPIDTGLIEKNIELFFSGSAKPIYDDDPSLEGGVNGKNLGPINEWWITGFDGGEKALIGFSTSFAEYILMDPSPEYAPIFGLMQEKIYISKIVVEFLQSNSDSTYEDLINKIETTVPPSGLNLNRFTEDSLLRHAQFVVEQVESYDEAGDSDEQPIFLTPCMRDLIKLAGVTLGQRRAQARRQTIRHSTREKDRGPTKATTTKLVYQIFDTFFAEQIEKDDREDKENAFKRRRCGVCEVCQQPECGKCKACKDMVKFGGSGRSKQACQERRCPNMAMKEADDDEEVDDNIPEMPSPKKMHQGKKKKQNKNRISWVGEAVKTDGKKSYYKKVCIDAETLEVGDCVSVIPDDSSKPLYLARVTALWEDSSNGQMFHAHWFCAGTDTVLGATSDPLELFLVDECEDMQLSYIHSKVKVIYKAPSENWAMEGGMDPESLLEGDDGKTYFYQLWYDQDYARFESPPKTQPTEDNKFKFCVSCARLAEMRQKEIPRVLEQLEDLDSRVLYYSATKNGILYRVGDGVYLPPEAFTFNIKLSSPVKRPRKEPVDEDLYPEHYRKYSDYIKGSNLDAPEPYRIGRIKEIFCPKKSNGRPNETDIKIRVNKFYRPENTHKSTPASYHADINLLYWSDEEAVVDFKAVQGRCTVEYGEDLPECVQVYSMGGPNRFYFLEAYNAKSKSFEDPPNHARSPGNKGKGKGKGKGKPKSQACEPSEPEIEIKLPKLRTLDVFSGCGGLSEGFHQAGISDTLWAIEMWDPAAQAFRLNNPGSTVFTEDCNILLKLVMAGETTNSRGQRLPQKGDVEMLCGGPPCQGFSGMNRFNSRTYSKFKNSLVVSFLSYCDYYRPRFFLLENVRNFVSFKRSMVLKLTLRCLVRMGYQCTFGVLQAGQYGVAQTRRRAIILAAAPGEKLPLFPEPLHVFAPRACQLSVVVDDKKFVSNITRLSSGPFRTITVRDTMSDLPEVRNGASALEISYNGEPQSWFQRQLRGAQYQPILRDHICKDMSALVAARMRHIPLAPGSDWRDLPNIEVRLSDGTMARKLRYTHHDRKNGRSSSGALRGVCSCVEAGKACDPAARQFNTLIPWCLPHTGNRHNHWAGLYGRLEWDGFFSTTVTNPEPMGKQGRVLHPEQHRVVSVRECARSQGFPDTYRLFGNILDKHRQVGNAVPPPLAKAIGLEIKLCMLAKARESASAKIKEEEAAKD
Sequence of Histone-lysine N-methyltransferase SUV39H2 (Homo sapiens) (Q9H5I1 whole entry, the tested form may be a part): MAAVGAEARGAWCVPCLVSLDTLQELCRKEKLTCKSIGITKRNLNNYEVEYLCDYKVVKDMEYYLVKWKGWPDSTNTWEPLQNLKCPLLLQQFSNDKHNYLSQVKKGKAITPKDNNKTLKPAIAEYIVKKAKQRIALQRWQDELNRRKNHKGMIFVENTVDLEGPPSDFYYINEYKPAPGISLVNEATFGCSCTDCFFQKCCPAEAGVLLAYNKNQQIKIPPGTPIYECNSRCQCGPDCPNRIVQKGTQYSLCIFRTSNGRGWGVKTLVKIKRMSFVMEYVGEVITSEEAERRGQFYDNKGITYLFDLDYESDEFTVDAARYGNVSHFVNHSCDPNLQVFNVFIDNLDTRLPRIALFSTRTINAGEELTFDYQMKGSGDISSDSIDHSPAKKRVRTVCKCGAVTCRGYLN

As usually defined, the IC50 is the concentration that inhibits the measured activity by half. Broadly, the Ki is a dissociation constant, usually derived from enzyme kinetics or from competition with a known ligand. As for `Nc1ncnc2c1c(Br)cn2[C@@H]1O[C@H](CSCC[C@H](N)C(=O)O)[C@@H](O)[C@H]1O`, the IC50 was found to be 1.5 µM in [1], 1.9 µM in test [2], 2.3 µM in [3] and 2.3 µM in [4]. Besides, the Ki turned out to be 0.75 µM in [1], 0.95 µM in test [2], 1.15 µM in test [3] and 1.15 µM in test [4]. Further, the inhibition entry in test [5], in [6], in [7], in test [8], in test [9] and in test [10] was “inactive” each time. The inhibition result in [11] was “inactive”.
